According to ChEMBL document CHEMBL1157416, “Novel open-chain cytochalsins from the marine-derived fungus Spicaria elegans” (J Nat Prod, 2008):

What was measured:
Type in all cases: functional, cell-based
[1] = test system: HL-60; assay: Cytotoxicity against human HL60 cells after 72 hrs by MTT assay; details: HL-60, 72 h
Procedure, shortened: (§1)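 Cells grown in RPMI-1640 with 10% FBS, 5% CO2/95% air, 37 °C; plated at 5 × 10^4 cells/mL, preincubated 24 h, then compounds added in DMSO at several concentrations for 72 h. MTT (5 mg/mL) added for 4 h, medium replaced by DMSO to dissolve formazan, absorbance read at 570 nm; IC50 values reported.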

[2] = test system: A549; assay: Cytotoxicity against human A549 cells after 72 hrs by MTT assay; details: A549, 72 h; procedure, shortened: as §1
[3] = test system: P388; assay: Cytotoxicity against mouse P388 cells after 72 hrs by MTT assay; details: P388, 72 h; procedure, shortened: as §1
[4] = test system: Bel-7402; assay: Cytotoxicity against human BEL-7402 cells after 72 hrs by MTT assay; details: Bel-7402, 72 h; procedure, shortened: as §1

Compound `C/C1=C/CC(=O)O[C@@]23C(=O)N[C@@H](Cc4ccc(O)cc4)[C@@H]2[C@H](C)[C@@]2(C)O[C@H]2[C@@H]3/C=C/C[C@H](C)C1=O` has an IC50 [1] of 66 µM, an IC50 [2] of 96 µM and an IC50 [3] of 79 µM. It also gave an IC50 [4] of 94 µM.
With `C=C1[C@@H](C)[C@H]2[C@H](Cc3ccccc3)NC(=O)[C@@]2(O)[C@@H](/C=C/C[C@H](C)[C@@H](O)[C@@H](C)O)[C@@H]1O` [CYTOCHALASIN Z10] the IC50 [1] was 69 µM, the IC50 [2] was 9.6 µM and the IC50 [3] was greater than 100 µM. It also gave an IC50 [4] greater than 100 µM.
For `C=C1[C@@H](C)[C@H]2[C@H](Cc3ccccc3)NC(=O)[C@@]2(O)[C@@H](/C=C/C[C@H](C)C(=O)[C@H](C)O)[C@@H]1O` [CYTOCHALASIN Z11], the IC50 [1] was 45 µM, the IC50 [2] was 4.3 µM and the IC50 [3] was 69 µM. The IC50 [4] was greater than 100 µM.
Compound `CC1=C(C)[C@H]2[C@H](Cc3ccccc3)NC(=O)[C@@]2(O)[C@@H](/C=C/C[C@H](C)[C@@H](O)[C@@H](C)O)[C@@H]1O` [CYTOCHALASIN Z12] has an IC50 [1] of 89 µM, an IC50 [2] of 92 µM and an IC50 [3] greater than 100 µM. It also gave an IC50 [4] greater than 100 µM.
For `CC1=C(C)[C@H]2[C@H](Cc3ccccc3)NC(=O)[C@@]2(O)[C@@H](/C=C/C[C@H](C)C(=O)[C@H](C)O)[C@@H]1O` [CYTOCHALASIN Z13], the IC50 [1] was 80 µM, the IC50 [2] was 76 µM and the IC50 [3] was 67 µM. It also gave an IC50 [4] of 88 µM.
With `CC(=O)[C@@H](O)[C@@H](C)C/C=C/[C@H]1[C@H](O)C(C)=C(C)[C@H]2[C@H](Cc3ccccc3)NC(=O)[C@@]12O` [CYTOCHALASIN Z14] the IC50 [1] was greater than 100 µM, the IC50 [2] was greater than 100 µM and the IC50 [3] was greater than 100 µM. For the same compound, the IC50 [4] was greater than 100 µM.
`CC(=O)[C@H](O)[C@@H](C)C/C=C/[C@H]1[C@H](O)C(C)=C(C)[C@H]2[C@H](Cc3ccccc3)NC(=O)[C@@]12O` [CYTOCHALASIN Z15] was tested, and the IC50 [1] was greater than 100 µM, the IC50 [2] was greater than 100 µM and the IC50 [3] was greater than 100 µM. It also gave an IC50 [4] greater than 100 µM.
